Data published in ChEMBL document CHEMBL3351594, “Cytotoxic dimeric epipolythiodiketopiperazines from the ascomycetous fungus Preussia typharum” (J Nat Prod, 2014).
The source made the active and inactive calls. The rule behind the calls is not given here.

Tests used:
[1] = tested on: MIA PaCa-2; test: Cytotoxicity against human MIAPaCa2 cells up to 30 uM after 24 hrs by MTT assay; type: functional, cell-based
[2] = Cytotoxicity against human P-gp expressing SKOV3-M6/6 cells by SRB assay; type: functional
Method in brief: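 SRB assay in SK-OV-3/MDR-1-6/6 cells, a single-cell clone of SKOV-3/MDR1 (P-gp). Percent cell growth follows Boyd et al. GI50 was derived from dose–response curves of percent growth. Results are mean ± SE of n = 3 or 4 independent experiments. Relative resistance is calculated against parental SK-OV-3.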

[3] = Cytotoxicity against human SKOV3 cells by SRB method; type: functional; conditions: SK-OV-3
Method in brief: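 SRB assay in SK-OV-3 cells; percent cell growth per Boyd et al.; GI50, TGI and LC50 fitted from dose–response curves of percent growth; mean ± SE, n = 3 or 4 independent experiments.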

[4] = tested on: SK-OV-3; test: Resistance ratio of GI50 for human P-gp expressing SKOV3-M6/6 cells to GI50 for human SKOV3 cells; type: functional
Method in brief: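 SRB assay in SK-OV-3 and its P-gp/MDR1 single-cell clone SK-OV-3/MDR-1-6/6; GI50 from percent growth dose–response curves, n = 3 or 4 independent experiments; relative resistance taken as ratio of GI50 in the MDR line to parental.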

[5] = Cytotoxicity against human MIAPaCa2 cells after 24 hrs by MTT assay; type: functional, cell-based; conditions: MIA PaCa-2, 24 h
[6] = biological target: mTORC1 (Homo sapiens) (UniProt P42345+Q8N122+Q9BVC4); conditions: HeLa, 100 nM
Chain of mTORC1 (Homo sapiens) (Q8N122 whole entry, looked up, other chains not shown): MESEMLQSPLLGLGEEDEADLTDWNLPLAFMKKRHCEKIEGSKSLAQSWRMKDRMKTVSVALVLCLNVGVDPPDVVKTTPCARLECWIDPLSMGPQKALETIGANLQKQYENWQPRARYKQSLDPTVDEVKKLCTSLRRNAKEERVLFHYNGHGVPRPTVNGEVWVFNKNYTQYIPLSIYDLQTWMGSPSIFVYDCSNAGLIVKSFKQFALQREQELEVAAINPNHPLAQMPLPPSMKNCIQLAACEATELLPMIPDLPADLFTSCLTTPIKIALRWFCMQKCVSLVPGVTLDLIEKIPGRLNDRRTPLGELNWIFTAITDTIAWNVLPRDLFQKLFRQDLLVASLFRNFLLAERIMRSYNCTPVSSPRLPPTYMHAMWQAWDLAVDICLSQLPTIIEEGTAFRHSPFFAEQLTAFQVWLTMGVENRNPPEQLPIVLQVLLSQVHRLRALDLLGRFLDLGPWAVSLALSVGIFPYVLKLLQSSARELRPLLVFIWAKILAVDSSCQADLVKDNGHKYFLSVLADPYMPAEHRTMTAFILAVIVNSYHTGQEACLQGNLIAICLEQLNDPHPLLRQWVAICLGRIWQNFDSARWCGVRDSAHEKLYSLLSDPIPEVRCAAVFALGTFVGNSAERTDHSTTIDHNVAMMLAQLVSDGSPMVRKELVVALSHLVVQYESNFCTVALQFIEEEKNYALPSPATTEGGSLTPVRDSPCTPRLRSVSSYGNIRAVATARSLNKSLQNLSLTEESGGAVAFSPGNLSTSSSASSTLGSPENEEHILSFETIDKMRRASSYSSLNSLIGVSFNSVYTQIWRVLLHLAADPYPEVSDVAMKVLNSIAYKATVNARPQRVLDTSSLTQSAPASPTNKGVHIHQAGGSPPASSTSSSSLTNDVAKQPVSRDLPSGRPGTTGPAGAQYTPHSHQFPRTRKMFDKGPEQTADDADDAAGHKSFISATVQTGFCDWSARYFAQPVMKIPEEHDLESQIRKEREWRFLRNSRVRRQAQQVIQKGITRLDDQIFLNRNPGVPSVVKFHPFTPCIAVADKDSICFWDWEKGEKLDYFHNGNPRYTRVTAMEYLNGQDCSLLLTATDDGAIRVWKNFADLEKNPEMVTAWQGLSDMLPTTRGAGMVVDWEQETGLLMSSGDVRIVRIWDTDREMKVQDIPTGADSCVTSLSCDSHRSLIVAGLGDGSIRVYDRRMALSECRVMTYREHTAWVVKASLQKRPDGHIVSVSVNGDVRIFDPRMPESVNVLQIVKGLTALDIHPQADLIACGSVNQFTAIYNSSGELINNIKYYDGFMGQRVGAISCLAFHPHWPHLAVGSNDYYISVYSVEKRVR
Chain of mTORC1 (Homo sapiens) (Q9BVC4 whole entry, looked up, other chains not shown): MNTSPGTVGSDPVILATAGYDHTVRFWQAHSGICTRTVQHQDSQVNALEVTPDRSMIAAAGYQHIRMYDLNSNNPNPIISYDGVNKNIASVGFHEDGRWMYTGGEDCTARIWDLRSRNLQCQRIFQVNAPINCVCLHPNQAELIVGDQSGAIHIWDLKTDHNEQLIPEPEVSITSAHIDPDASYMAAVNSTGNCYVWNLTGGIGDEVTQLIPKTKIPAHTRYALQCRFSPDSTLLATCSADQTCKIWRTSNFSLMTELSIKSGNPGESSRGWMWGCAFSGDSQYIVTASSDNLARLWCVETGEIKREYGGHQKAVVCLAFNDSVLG

| SMILES | Activity [1] | IC50 [5] | other results |
| --- | --- | --- | --- |
| CS[C@@]1(C(C)C)C(=O)N2[C@H]3Nc4ccccc4[C@@]3(C34c5ccccc5N(C)[C@H]3N3C(=O)[C@@](CO)(SC)N(C)C(=O)[C@]3(SC)[C@H]4O)[C@H](O)[C@]2(SC)C(=O)N1C (stereo not given in full) | inactive | – | – |
| CC(=O)O[C@H]1C(=O)[C@@]2(C)[C@H]([C@H](OC(=O)c3ccccc3)[C@]3(O)C[C@H](OC(=O)[C@H](O)[C@@H](NC(=O)c4ccccc4)c4ccccc4)C(C)=C1C3(C)C)[C@]1(OC(C)=O)CO[C@@H]1C[C@@H]2O [PACLITAXEL] | – | – | GI50 [2]: 600 nM; GI50 [3]: 4.7 nM; Ratio [4]: 127 |
| CS[C@@]1(C(C)C)C(=O)N2[C@H]3Nc4ccccc4[C@@]3(C34c5ccccc5N[C@H]3N3C(=O)[C@@](CO)(SC)N(C)C(=O)[C@]3(SC)[C@H]4O)[C@H](O)[C@]2(SC)C(=O)N1C (stereo not given in full) | inactive | – | – |
| CS[C@@]1(C(C)C)C(=O)N2[C@H]3N(C)c4ccccc4[C@@]3(C34c5ccccc5N[C@H]3N3C(=O)[C@@](CO)(SC)N(C)C(=O)[C@]3(SC)[C@H]4O)[C@H](O)[C@]2(SC)C(=O)N1C (stereo not given in full) | inactive | – | – |
| CC(C)[C@@]12SS[C@]3(C(=O)N1C)[C@@H](O)[C@]1(C45c6ccccc6N[C@H]4N4C(=O)[C@@]6(CO)SSSS[C@@]4(C(=O)N6C)[C@H]5O)c4ccccc4N[C@@H]1N3C2=O (stereo not given in full) | – | 9.1 nM | – |
| CO[C@H]1C[C@@H]2CC[C@@H](C)[C@@](O)(O2)C(=O)C(=O)N2CCCC[C@H]2C(=O)O[C@H]([C@H](C)C[C@@H]2CC[C@@H](O)[C@H](OC)C2)CC(=O)[C@H](C)/C=C(\C)[C@@H](O)[C@@H](OC)C(=O)[C@H](C)C[C@H](C)/C=C/C=C/C=C/1C | – | – | inhibition [6]: Active |
| CC(C)[C@@]12SS[C@]3(C(=O)N1C)[C@@H](O)[C@]1(C45c6ccccc6N[C@H]4N4C(=O)[C@]6(CO)SSSS[C@]4(C(=O)N6C)[C@H]5O)c4ccccc4N[C@@H]1N3C2=O (stereo not given in full) | – | 43.1 nM | – |
| CC(C)[C@@]12SS[C@]3(C(=O)N1C)[C@@H](O)[C@]1(C45c6ccccc6N[C@H]4N4C(=O)[C@]6(CO)SS[C@]4(C(=O)N6C)[C@H]5O)c4ccccc4N[C@@H]1N3C2=O (stereo not given in full) | – | 33.6 nM | – |
